This note sets out measurements from ChEMBL document CHEMBL1139079, “Synthesis and HIV-1 integrase inhibitory activity of spiroundecane(ene) derivatives” (Bioorg Med Chem Lett, 2007).

The source made the active and inactive calls. The calls are words filed in the database; no cut-off is given here.

Series [1] addresses T1, Human immunodeficiency virus type 1 integrase (Human immunodeficiency virus 1, UniProt Q7ZJM1). Put plainly: (§1) Inhibition of recombinant HIV1 integrase 3'-end processing activity. In a few lines: (§2)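 Recombinant HIV-1 integrase with a 21 bp duplex substrate, 5'-[32P]-labelled. 3'-processing read as release of the terminal dinucleotide; strand transfer read as DNA products longer than the starting substrate. Products resolved by PAGE. IC50 given as mean and standard deviation of at least three independent experiments.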

For series [2], the target named is T1, Human immunodeficiency virus type 1 integrase. The experiment in a line: (§3) Inhibition of recombinant HIV1 integrase strand transfer activity. An outline of the steps:
as §2

A short description of series [3]: Cytotoxicity against MT2 cells. The class given is cell-based. The settings on record: human.
In series [4] the target is Human immunodeficiency virus type 1 integrase (Human immunodeficiency virus 1) (UniProt Q7ZJM1). The description is as §1. In a few lines:
as §2

Series [5] has the same target. The series is described as §3. In a few lines:
as §2

The target of series [6] is T1, Human immunodeficiency virus type 1 integrase. Put plainly: Inhibition of recombinant HIV1 integrase mediated-disintegration activity. In a few lines:
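Reverse of strand transfer, run with recombinant HIV-1 integrase on a Y-oligomer substrate carrying a 5'-[32P] label. Cleavage of the 34-mer strand releases a radiolabelled 19-bp oligonucleotide, which was detected by PAGE after reactions over a range of drug concentrations. IC50 derived from the gel analysis.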

T1 sequence (Q7ZJM1 whole entry): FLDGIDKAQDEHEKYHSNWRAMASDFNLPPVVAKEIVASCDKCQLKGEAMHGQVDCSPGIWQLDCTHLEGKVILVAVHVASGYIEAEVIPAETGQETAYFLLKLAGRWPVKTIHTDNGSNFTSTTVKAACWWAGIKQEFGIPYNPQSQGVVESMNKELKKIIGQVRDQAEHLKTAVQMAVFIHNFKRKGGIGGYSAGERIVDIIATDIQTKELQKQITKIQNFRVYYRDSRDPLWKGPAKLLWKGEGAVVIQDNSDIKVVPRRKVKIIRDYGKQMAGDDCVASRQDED
Sequence of Human immunodeficiency virus type 1 integrase (Human immunodeficiency virus 1) (Q7ZJM1 as listed by the source): as the sequence (Q7ZJM1 whole entry) above

For orientation: IC50 means the point on the concentration scale where inhibition reaches its midpoint. A word on the CC50: it is the concentration giving 50% cytotoxicity. Low values mean harm at low concentration, high ones better tolerance by the cells. Take `COc1ccc([C@@H]2CC(=O)C[C@H](c3ccco3)C23C(=O)OC(C)(C)OC3=O)cc1`: the IC50 came to 130 µM in series [1] and 36.3 µM in series [2]. Besides, the CC50 in series [3] was over 111 µM.
As to `CCOC(=O)C1=C(O)CCC2(C(=O)OC(C)(C)OC2=O)[C@H]1c1ccccc1OC`, the outcome in series [4] was inactive. Also, the half-inhibitory concentration (IC50) in series [2] was 281 µM. The CC50 in series [3] is over 111 µM.
In the case of `COc1cccc([C@@H]2CC(=O)C[C@H](c3ccco3)C23C(=O)OC(C)(C)OC3=O)c1OC`, the results for the IC50 in series [1] and in series [2] were 44.8 µM and 44.2 µM, respectively. For the same compound, the CC50 in series [3] was over 111 µM.
Regarding `CC1(C)OC(=O)C2(C(=O)O1)[C@@H](c1ccco1)CC(=O)C[C@H]2c1ccc(Br)cc1`, the outcome in series [4] and in series [5] was inactive. The CC50 in series [3] is over 111 µM.
Consider `COc1ccc([C@@H]2CC(=O)C[C@H](c3ccco3)C23C(=O)OC(C)(C)OC3=O)cc1O`, for which the outcome in series [4] and in series [5] was inactive. In series [3], this compound gave a CC50 of over 111 µM.
For `CC1(C)OC(=O)C2(C(=O)O1)[C@@H](c1ccco1)CC(=O)C[C@H]2c1c[nH]c2ccccc12`, the half-maximal inhibitory concentration (IC50) in series [1] came out at 11.1 µM; in series [6], 19.2 µM; in series [2], 9.6 µM. Besides, the CC50 in series [3] is over 111 µM.
In the same order, the values of `CCOC(=O)C1=C(O)CCC2(C(=O)OC(C)(C)OC2=O)[C@H]1c1ccco1` are 67.8 µM, 213 µM, 43.8 µM and over 111 µM.
Regarding `CC1(C)OC(=O)C2(C(=O)O1)[C@@H](c1ccco1)CC(=O)C[C@H]2c1ccccc1Cl`, the outcome in series [4] and in series [5] was inactive. In series [3], this compound gave a CC50 of over 111 µM.
`COc1ccc([C@@H]2CC(=O)C[C@H](c3ccccc3OC)C23C(=O)OC(C)(C)OC3=O)cc1O`: the outcome in series [4] and in series [5] was inactive. The CC50 in series [3] is over 111 µM.
Consider `CC1(C)OC(=O)C2(C(=O)O1)[C@@H](c1ccco1)CC(=O)C[C@H]2c1ccco1`, for which the 50% inhibitory concentration (IC50) worked out at 32.9 µM in series [1], 81.4 µM in series [6] and 17.6 µM in series [2]. In addition, the 50% cytotoxic concentration (CC50) in series [3] is over 111 µM.
In the case of `CC1(C)OC(=O)C2(C(=O)O1)[C@@H](c1ccco1)CC(=O)C[C@H]2c1ccccc1`, the IC50 was 141 µM in series [1] and 132 µM in series [2]. In series [3], the CC50 was over 111 µM.
As to `CC1(C)OC(=O)C2(C(=O)O1)[C@@H](c1ccco1)CC(=O)C[C@H]2c1ccc(F)cc1`, the result in series [4] and in series [5] was inactive. The 50% cytotoxic concentration (CC50) in series [3] is over 111 µM.
`COc1ccc([C@H]2CC(=O)CCC23C(=O)OC(C)(C)OC3=O)cc1`: the IC50 in series [1] worked out at 142 µM; in series [2], 97.5 µM. This compound displayed a half-maximal cytotoxic concentration (CC50) in series [3] of over 111 µM.
In the same order, the values of `COc1ccc([C@@H]2CC(=O)C[C@H](c3ccco3)C23C(=O)OC(C)(C)OC3=O)cc1OC` are 111 µM, 91.5 µM and over 111 µM.
As to `COc1ccc([C@@H]2CC(=O)C[C@H](c3ccco3)C23C(=O)OC(C)(C)OC3=O)c(C)c1`, the result in series [4] and in series [5] was inactive. This compound gave a 50% cytotoxic concentration (CC50) in series [3] of over 111 µM.
